Experimental data: ChEMBL document CHEMBL1145796, “Neuromuscular blocking activity and therapeutic potential of mixed-tetrahydroisoquinolinium halofumarates and halosuccinates in rhesus monkeys” (2003)

Experiments:
[1] = Dose required for 95% suppression of the twitch response at the extensor digitorum in male Rhesus monkey.; assay type: functional, Cercopithecidae
In short: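 Adult male rhesus monkeys (8–15 kg) under ketamine (5 mg/kg i.m.) and pentobarbital (2–5 mg/kg iv) induction, then N2O 60%/O2 40%/halothane 0.5–1%, ventilated, core temperature 37–38 °C. Twitch of extensor digitorum was recorded after ≥20 min stable baseline. Sequential iv bolus doses from 0.03 to 6.4 mg/kg. Per-animal ED95 came from log-probability regression of dose vs % block. Other lines give the single dose tested with its % block.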

[2] = Time from injection to peak inhibition of twitch response at the ED95 dose in male Rhesus monkey.; assay type: functional, Cercopithecidae
In short: (§1)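 Anesthetized, ventilated male rhesus monkeys received sequential iv bolus doses with extensor digitorum twitch recorded. Onset is injection to peak twitch inhibition. Duration is injection to 95% twitch recovery. Values at the ED95 were read from plots of onset or duration vs dose. Means ± SE across animals.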

[3] = Selectivity index is changes in heart rate(cv dose) to the suppression of twitch response (ED95) in male Rhesus monkey; assay type: functional, Cercopithecidae
In short: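 Same anesthetized male rhesus preparation, with blood pressure, heart rate and EKG recorded alongside twitch during sequential iv doses up to 6.4 mg/kg. Cardiovascular threshold dose is the dose giving ≥10% change in heart rate or mean arterial pressure. Index = mean threshold dose / mean ED95 (extensor digitorum).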

[4] = Time from injection to 95% recovery of the twitch response at the ED95 dose in male Rhesus monkey.; assay type: functional, Cercopithecidae; in short: as §1
[5] = Time from injection to 95% recovery of twitch response at a dose of 0.2 mg/kg in male Rhesus monkey was evaluated
[6] = Time from injection to peak inhibition of twitch response at a dose of 0.2 mg/kg in male Rhesus monkey was evaluated; assay type: functional, Cercopithecidae
In short: (§2)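 Single iv bolus of 0.2 or 0.4 mg/kg in anesthetized, ventilated male rhesus monkeys, with extensor digitorum twitch recorded. Onset taken from injection to peak twitch inhibition at the given dose. Means ± SE, N = number of animals.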

[7] = Time from injection to peak inhibition of twitch response at a dose of 0.4 mg/kg in male Rhesus monkey was evaluated; assay type: functional, Cercopithecidae; in short: as §2
[8] = Time from injection to 95% recovery of twitch response at a dose of 0.4 mg/kg in male Rhesus monkey was evaluated
[9] = Cercopithecidae, read-out: ED95

With COc1cc(CC2c3cc4c(cc3CC[N@@+]2(C)CCCOC(=O)/C(Cl)=C/C(=O)OCCC[N@+]2(C)CCc3cc5c(cc3[C@H]2Cc2cc(OC)c(OC)c(OC)c2)OCO5)OCO4)cc(OC)c1OC.[Cl-].[Cl-] (some centres not stated) the ED95 [1, 9] was 0.62 mg/kg, the Onset [2] was 27 s and the Selectivity index [3] was 1.3. For the same compound, the Duration [4] was 2.4 min.
For COc1ccc([C@@H]2c3cc(OC)c(OC)cc3CC[N@@+]2(C)CCCOC(=O)CC(F)(F)C(=O)OCCC[N@+]2(C)CCc3cc(OC)c(OC)cc3[C@H]2Cc2cc(OC)c(OC)c(OC)c2)cc1OC.[Cl-].[Cl-], the ED95 [1, 9] was 0.06 mg/kg, the Onset [2] was 55 s and the Duration [4] was 3.9 min.
COc1cc2c(cc1OC)[C@H](c1cc(OC)c(OC)c(OC)c1)[N@@+](C)(CCCOC(=O)CC(F)(F)C(=O)OCCC[N@+]1(C)CCc3cc(OC)c(OC)c(OC)c3[C@H]1Cc1cc(OC)c(OC)c(OC)c1)CC2.[Cl-].[Cl-] gave an ED95 [1, 9] of 0.04 mg/kg, an Onset [2] of 217 s and a Selectivity index [3] of 60. For the same compound, the Duration [4] was 14 min.
Compound COc1cc2c(cc1OC)[C@@H](c1cc(OC)c(OC)c(OC)c1)[N@+](C)(CCCOC(=O)/C=C(\Cl)C(=O)OCCC[N@+]1(C)CCc3cc(OC)c(OC)c(OC)c3[C@H]1Cc1cc(OC)c(OC)c(OC)c1)CC2.[Cl-].[Cl-] has an ED95 [1, 9] of 0.053 mg/kg, an Onset [2] of 113 s and a Selectivity index [3] of 15. It also gave a Duration [4] of 9.9 min.
Compound COc1cc2c(cc1OC)[C@H](c1cc(OC)c(OC)c(OC)c1)[N@@+](C)(CCCOC(=O)CCCCCCCCC(=O)OCCC[N@+]1(C)CCc3cc(OC)c(OC)cc3[C@H]1Cc1cc(OC)c(OC)c(OC)c1)CC2.[Cl-].[Cl-] has an ED95 [1, 9] of 0.2 mg/kg, an Onset [2] of 110 s and a Duration [4] of 13.5 min.
With COc1cc2c(cc1OC)[C@H](c1cc(OC)c(OC)c(OC)c1)[N@@+](C)(CCCOC(=O)/C=C(\F)C(=O)OCCC[N@+]1(C)CCc3cc(OC)c(OC)c(OC)c3[C@H]1Cc1cc(OC)c(OC)c(OC)c1)CC2.[Cl-].[Cl-] the ED95 [1, 9] was 0.077 mg/kg, the Onset [2] was 85 s and the Selectivity index [3] was 21. It also gave a Duration [4] of 10 min.
Work on COc1cc2c(cc1OC)[C@H](c1cc(OC)c(OC)c(OC)c1)[N@@+](C)(CCCOC(=O)/C=C(\Cl)C(=O)OCCC[N@+]13CCc4cc(OC)c(OC)c(OC)c4[C@H]1Cc1cc(OC)c(OC)c(OC)c1C3)CC2.[Cl-].[Cl-] yielded an ED95 [1, 9] of 0.8 mg/kg, an Onset [2] of 28 s and a Duration [4] of 4.5 min.
Work on COc1cc2c(cc1OC)[C@H](c1cc(OC)c(OC)c(OC)c1)[N@@+](C)(CCCOC(=O)CCCCC(=O)OCCC[N@+]1(C)CCc3cc(OC)c(OC)cc3[C@H]1Cc1cc(OC)c(OC)c(OC)c1)CC2.[Cl-].[Cl-] yielded an ED95 [1, 9] of 0.136 mg/kg, an Onset [2] of 75 s and a Duration [4] of 13 min.
Compound COc1cc2c(cc1OC)[C@H](c1cc(OC)c(OC)c(OC)c1)[N@@+](C)(CCCOC(=O)CCCCCCC(=O)OCCC[N@+]1(C)CCc3cc(OC)c(OC)cc3[C@H]1Cc1cc(OC)c(OC)c(OC)c1)CC2.[Cl-].[Cl-] has an ED95 [1, 9] of 0.067 mg/kg, an Onset [2] of 117 s and a Selectivity index [3] of 12. It also gave a Duration [4] of 10.9 min.
Work on COc1cc2c(cc1OC)[C@@H](Cc1cc(OC)c(OC)c(OC)c1)[N@+](C)(CCCOC(=O)/C(Cl)=C/C(=O)OCCC[N@+]13CCc4cc(OC)c(OC)cc4[C@H]1c1cc(OC)c(OC)cc1CC3)CC2.[Cl-].[Cl-] yielded an ED95 [1, 9] of 0.078 mg/kg, an Onset [2] of 94 s and a Selectivity index [3] of 5. The Duration [4] was 5.2 min.
COc1cc2c(cc1OC)C(c1cc(OC)c(OC)c(OC)c1)[N@+](C)(CCCOC(=O)/C(Cl)=C/C(=O)OCCC[N@+]1(C)CCc3cc(OC)c(OC)cc3[C@H]1c1cc(OC)c(OC)c(OC)c1)CC2.[Cl-].[Cl-] (some centres not stated) showed an ED95 [1, 9] of 1.79 mg/kg, an Onset [2] of 46 s and a Selectivity index [3] of 3.6. For the same compound, the Duration [4] was 5.1 min.
Compound COc1ccc([C@H]2c3cc(OC)c(OC)cc3CC[N@+]2(C)CCCOC(=O)/C=C(\Cl)C(=O)OCCC[N@+]2(C)CCc3cc(OC)c(OC)cc3[C@H]2Cc2cc(OC)c(OC)c(OC)c2)cc1.[Cl-].[Cl-] has an ED95 [1, 9] of 0.136 mg/kg, an Onset [2] of 69 s and a Selectivity index [3] of 6. The Duration [4] was 7.4 min.
In the case of COc1cc2c(cc1OC)[C@H](c1cc(OC)c(OC)c(OC)c1)[N@@+](C)(CCCOC(=O)/C=C(\Cl)C(=O)OCCC[N@+]1(C)CCc3cc(OC)c(OC)cc3[C@H]1Cc1cc(OC)c(OC)c(OC)c1)CC2.[Cl-].[Cl-] (stereo in doubt; 24a) [GANTACURIUM CHLORIDE], the ED95 [1] is reported as 0.063 mg/kg and the Selectivity index [3] is reported as 57.
COc1cc2c(cc1OC)C(c1cc(OC)c(OC)c(OC)c1)[N@+](C)(CCCOC(=O)/C=C/C(=O)OCCC[N@+]1(C)CCc3cc(OC)c(OC)cc3[C@H]1c1cc(OC)c(OC)c(OC)c1)CC2.[Cl-].[Cl-] (some centres not stated) showed an ED95 [1, 9] of 1.55 mg/kg, an Onset [2] of 114 s and a Selectivity index [3] of 0.65. It also gave a Duration [4] of 25.5 min.
For COc1cc2c(cc1OC)[C@H](c1cc(OC)c(OC)c(OC)c1)[N@@+](C)(CCCOC(=O)CC(F)(F)C(=O)OCCC[N@+]1(C)CCc3cc(OC)c(OC)cc3[C@H]1Cc1cc(OC)c(OC)c(OC)c1)CC2.[Cl-].[Cl-], the Duration [5] was 10.3 min, the Onset [6] was 37 s and the ED95 [1, 9] was 0.056 mg/kg. It also gave an Onset [2] of 78 s, a Selectivity index [3] of 96 and an Onset [7] of 22 s. For the same compound, the Duration [8] was 13 min and the Duration [4] was 7.3 min.
In the case of COc1cc2c(cc1OC)[C@H](c1cc(OC)c(OC)c(OC)c1)[N@@+](C)(CCCOC(=O)C(F)(F)CC(=O)OCCC[N@+]1(C)CCc3cc(OC)c(OC)cc3[C@H]1Cc1cc(OC)c(OC)c(OC)c1)CC2.[Cl-].[Cl-], the ED95 [1, 9] is reported as 0.39 mg/kg, the Onset [2] is reported as 26 s and the Duration [4] is reported as 4.9 min.
Work on COc1cc2c(cc1OC)[C@H](c1cc(OC)c(OC)c(OC)c1)[N@@+](C)(CCCOC(=O)/C=C(\Cl)C(=O)OCCC[N@@+]1(C)CCc3cc(OC)c(OC)cc3[C@@H]1c1cc(OC)c(OC)c(OC)c1)CC2.[Cl-].[Cl-] yielded a Selectivity index [3] of 1.5.
COc1cc2c(cc1OC)[C@H](c1cc(OC)c(OC)c(OC)c1)[N@@+](C)(CCCOC(=O)/C=C(\Cl)C(=O)OCCC[N@+]1(C)CCc3cc(OC)c(OC)cc3[C@H]1Cc1cc(OC)c(OC)c(OC)c1)CC2.[Cl-].[Cl-] (stereo in doubt; 24a/24b) [GANTACURIUM CHLORIDE] gave an ED95 [1] of 0.163 mg/kg and a Selectivity index [3] of 27.
COc1cc2c(cc1OC)[C@H](c1ccc(F)c(F)c1)[N@@+](C)(CCCOC(=O)/C=C(\Cl)C(=O)OCCC[N@+]1(C)CCc3cc(OC)c(OC)cc3[C@H]1Cc1cc(OC)c(OC)c(OC)c1)CC2.[Cl-].[Cl-] gave an ED95 [1, 9] of 0.09 mg/kg, an Onset [2] of 72 s and a Selectivity index [3] of 18. It also gave a Duration [4] of 4.7 min.
COc1cc2c(cc1OC)[C@H](c1cc(OC)c(OC)c(OC)c1)[N@@+](C)(CCCOC(=O)CCCCCCCC(=O)OCCC[N@+]1(C)CCc3cc(OC)c(OC)cc3[C@H]1Cc1cc(OC)c(OC)c(OC)c1)CC2.[Cl-].[Cl-] showed an ED95 [1, 9] of 0.17 mg/kg, an Onset [2] of 79 s and a Selectivity index [3] of 19. The Duration [4] was 9.7 min.
COc1cc2c(cc1OC)[C@@H](Cc1cc(OC)c(OC)c(OC)c1)[N+](C)(CCCOC(=O)CC/C=C/CCC(=O)OCCC[N+]1(C)CCc3cc(OC)c(OC)cc3[C@H]1Cc1cc(OC)c(OC)c(OC)c1)CC2.[Cl-].[Cl-] (some centres not stated) [MIVACURIUM CHLORIDE] showed a Selectivity index [3] of 24.
With COc1cc2c(cc1OC)[C@@H](c1cc(OC)c(OC)c(OC)c1)[N@+](C)(CCCOC(=O)/C(Cl)=C/C(=O)OCCC[N@+]1(C)CCc3cc(OC)c(OC)cc3[C@H]1Cc1cc(OC)c(OC)c(OC)c1)CC2.[Cl-].[Cl-] the Duration [4] was 3.7 min.
Work on COc1cc2c(cc1OC)[C@H](c1cc(OC)c(OC)c(OC)c1)N(CCCOC(=O)/C=C(\Cl)C(=O)OCCC[N@+]1(C)CCc3cc(OC)c(OC)cc3[C@H]1Cc1cc(OC)c(OC)c(OC)c1)CC2.Cl.[Cl-] yielded an ED95 [1, 9] of 0.87 mg/kg, an Onset [2] of 38 s and a Duration [4] of 5.4 min.
For COc1cc2c(cc1OC)[C@H](c1cc(OC)c(OC)c(OC)c1)[N@@+](C)(CCCOC(=O)/C=C(\F)C(=O)OCCC[N@+]1(C)CCc3cc(OC)c(OC)cc3[C@H]1Cc1cc(OC)c(OC)c(OC)c1)CC2.[Cl-].[Cl-], the ED95 [1, 9] was 0.137 mg/kg, the Onset [2] was 66 s and the Selectivity index [3] was 37. It also gave a Duration [4] of 4.4 min.
Work on COc1cc2c(cc1OC)C(Cc1cc(OC)c(OC)c(OC)c1)[N@+](C)(CCCOC(=O)/C(Cl)=C/C(=O)OCCC[N@+]1(C)CCc3cc(OC)c(OC)cc3[C@H]1Cc1cc(OC)c(OC)c(OC)c1)CC2.[Cl-].[Cl-] (some centres not stated) yielded an ED95 [1, 9] of 0.079 mg/kg, an Onset [2] of 96 s and a Selectivity index [3] of 20. For the same compound, the Duration [4] was 7.1 min.
COc1cc2c(cc1OC)[C@H](c1cc(OC)c(OC)c(OC)c1)[N@@+](C)(CCCOC(=O)CCC(F)(F)C(=O)OCCC[N@+]1(C)CCc3cc(OC)c(OC)cc3[C@H]1Cc1cc(OC)c(OC)c(OC)c1)CC2.[Cl-].[Cl-] gave an ED95 [1, 9] of 0.22 mg/kg, an Onset [2] of 48 s and a Duration [4] of 5.7 min.
With COc1cc2c(cc1OC)[C@@H](c1cc(OC)c(OC)c(OC)c1)[N@+](C)(CCCOC(=O)/C=C(\Cl)C(=O)OCCC[N@+]1(C)CCc3cc(OC)c(OC)c(OC)c3[C@H]1Cc1cc(OC)c(OC)c(OC)c1)CC2 the ED95 [1, 9] was 0.067 mg/kg, the Onset [2] was 57 s and the Selectivity index [3] was 24. The Duration [4] was 10 min.
